Tests used:
Mus musculus [1] = species: Mus musculus; test: Analgesic activity determined in mice using the Bradykinin-induced Writhing test; format: functional
Method in brief: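 Male CD1 mice (15–20 g), test drug given orally 15 min before bradykinin ip (4 μg in 0.2 mL sterile water), then a second bradykinin injection (0.2 μg/0.1 mL) 15 min later. Writhing was scored over the next 10 min, with control groups of 10 mice. ED50 was derived by log-probit analysis from at least five doses, with 95% limits.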

Mus musculus [2] = test: (§1) Hepatotoxicity in Swiss-Webster Mice Caused by compound at 750 mg/kg (i.p.) dose; format: functional; conditions: route intraperitoneal
Method in brief: (§2)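 Male Swiss-Webster mice (20 g), groups of 10, were given a single ip dose of drug in saline with no pretreatment. Survivors were decapitated at 24 h and counted. Plasma ALT was measured, and liver sections (formalin-fixed, paraffin, H&E) were scored for necrosis severity in survivors. Values are means ± SE.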

Mus musculus [3] = test: as §1; format: functional, organism-based; set-up: dose 750 mg/kg; method in brief: as §2
[4] = (§3) Hepatotoxicity in Swiss-Webster Mice Caused by compound at 1000 mg/kg (i.p.) (phenobarbital pretreated animals)dose; format: functional, Mus musculus; conditions: route intraperitoneal
Method in brief: (§4)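 Male Swiss-Webster mice (20 g), groups of 10. Sodium phenobarbital (80 mg/kg ip) was given 72, 60, 48 and 24 h before drug, then drug ip in saline. At 24 h: survivors counted, plasma ALT measured, and H&E liver sections scored for necrosis in survivors. Values are means ± SE.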

[5] = Hepatotoxicity in Swiss-Webster Mice Caused by compound at 1000 mg/kg (i.p.) (phenobarbital pretreated animals)dose; 5/10; format: functional, Mus musculus; conditions: route intraperitoneal; method in brief: as §4
Mus musculus [6] = test: Hepatotoxicity in Swiss-Webster Mice Caused by compound at 1000 mg/kg (i.p.) (cobaltous chloride pretreated animals)dose; format: functional, organism-based; set-up: dose 1000 mg/kg
Method in brief: (§5)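 Male Swiss-Webster mice (20 g), groups of 10. Cobaltous chloride (30 mg/kg ip) was given 48, 36, 24 and 12 h before drug, then drug ip in saline. At 24 h: survivors counted, plasma ALT measured, and H&E liver sections scored for necrosis in survivors. Values are means ± SE.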

Mus musculus [7] = test: (§6) Hepatotoxicity in Swiss-Webster Mice Caused by compound at 1000 mg/kg (i.p.) dose; format: functional; conditions: route intraperitoneal; method in brief: as §2
Mus musculus [8] = test: as §6; format: functional, organism-based; set-up: dose 1000 mg/kg; method in brief: as §2
Mus musculus [9] = test: Hepatotoxicity in Swiss-Webster Mice Caused by compound at 1000 mg/kg (i.p.) dose; 8/10; format: functional; conditions: route intraperitoneal; method in brief: as §2
Mus musculus [10] = test: Hepatotoxicity in Swiss-Webster Mice Caused by compound at 750 mg/kg (i.p.) dose; 10/10; format: functional; conditions: route intraperitoneal; method in brief: as §2
Mus musculus [11] = test: as §3; format: functional, organism-based; set-up: dose 1000 mg/kg; method in brief: as §4
Mus musculus [12] = test: (§7) Hepatotoxicity in Swiss-Webster Mice Caused by compound at 1000 mg/kg (i.p.) (pipernonyl butoxide pretreated animals)dose; format: functional, organism-based; set-up: dose 1000 mg/kg
Method in brief: (§8)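 Male Swiss-Webster mice (20 g), groups of 10. Piperonyl butoxide (neat, single 1360 mg/kg ip dose) was given 30 min before drug, then drug ip in saline. At 24 h: survivors counted, plasma ALT measured, and H&E liver sections scored for necrosis in survivors. Values are means ± SE.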

Mus musculus [13] = test: Hepatotoxicity in Swiss-Webster Mice Caused by compound at 1000 mg/kg (i.p.) (pipernonyl butoxide pretreated animals)dose; 10/10; format: functional; conditions: route intraperitoneal; method in brief: as §8
[14] = Hepatotoxicity in Swiss-Webster Mice Caused by compound at 1000 mg/kg (i.p.) (cobaltous chloride pretreated animals)dose; 9/10; format: functional, Mus musculus; conditions: route intraperitoneal; method in brief: as §5
Mus musculus [15] = test: as §7; format: functional; conditions: route intraperitoneal; method in brief: as §8

Structure (SMILES): CC(=O)Nc1ccc(O)cc1C
- ED50 (Mus musculus [1]): 177 mg/kg
- Hepatic necrosis in survivors (Mus musculus [2]): 0.8
- Plasma ALT at 24 h (Mus musculus [3]): 690 mU ml-1
- Hepatic necrosis in survivors [4]: 3.4
- Survivors at 24 h [5]: 5
- Plasma ALT at 24 h (Mus musculus [6]): 40 mU ml-1
- Hepatic necrosis in survivors (Mus musculus [7]): 1.75
- Plasma ALT at 24 h (Mus musculus [8]): 2110 mU ml-1
- Survivors at 24 h (Mus musculus [9]): 8
- Survivors at 24 h (Mus musculus [10]): 10
- Plasma ALT at 24 h (Mus musculus [11]): 3920 mU ml-1
- Plasma ALT at 24 h (Mus musculus [12]): 75 mU ml-1
- Survivors at 24 h (Mus musculus [13]): 10
- Survivors at 24 h [14]: 9
- Hepatic necrosis in survivors (Mus musculus [15]): 0

Reference: ChEMBL document CHEMBL1123436, “Comparative toxicities and analgesic activities of three monomethylated analogues of acetaminophen” (J Med Chem, 1986)
